What was measured:
[1] = Plasma clearance in Sprague-Dawley rat at 20 mg/kg, po and 5 mg/kg, iv; type: ADME, organism-based
Method in brief: (§1)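 Overnight-fasted animals dosed po in 0.5% methocel or iv in 60% PEG 200; plasma from serial blood samples stored at -10 °C, protein-precipitated with equal volume acetonitrile/0.1% formic acid, analysed by LC/MS/MS with internal standard against spiked blank-plasma standards; Cmax from po data, half-life from iv data.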

[2] = tested on: Rattus norvegicus; test: Analgesic activity in po dosed Sprague-Dawley rat assessed as inhibition of carrageenan-induced mechanical hyperalgesia relative to control; type: functional
Method in brief: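 SD rats given subplantar carrageenan; compound dosed orally as a single dose; mechanical hyperalgesia read at 3 h post carrageenan, 1 h post dose; inhibition expressed vs vehicle control; n = 10-20/group; 1-way ANOVA/Dunnett's.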

[3] = target: T1, Thromboxane A2 receptor (Homo sapiens, UniProt P21731); test: Displacement of [3H]SQ29548 from human TP receptor expressed in HEK293-EBNA cells by scintillation counting; type: cell-based
T1 sequence (P21731 whole entry): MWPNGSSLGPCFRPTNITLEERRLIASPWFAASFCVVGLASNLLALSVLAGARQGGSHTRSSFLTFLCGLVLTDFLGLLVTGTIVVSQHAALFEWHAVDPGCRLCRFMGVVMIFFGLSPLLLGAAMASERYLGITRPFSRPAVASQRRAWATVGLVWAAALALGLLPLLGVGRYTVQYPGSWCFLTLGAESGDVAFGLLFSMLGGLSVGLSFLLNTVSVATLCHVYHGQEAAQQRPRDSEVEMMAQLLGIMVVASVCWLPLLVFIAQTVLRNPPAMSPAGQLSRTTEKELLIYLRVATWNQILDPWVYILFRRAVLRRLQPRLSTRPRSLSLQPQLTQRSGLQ
Method in brief: (§2)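 Radioligand binding on membranes from HEK 293(EBNA) clonal lines overexpressing each prostanoid receptor, using the respective 3H-prostaglandin or thromboxane ligand; EP4 binding also run with 10% human serum; Ki as means of at least three experiments (rEP2, rEP3 n = 1).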

[4] = target: Prostaglandin E2 receptor EP4 subtype (Rattus norvegicus, UniProt P43114); test: Displacement of [3H]PGE2 from rat EP4 receptor expressed in HEK293-EBNA cells by scintillation counting; type: cell-based; method in brief: as §2
Chain of Prostaglandin E2 receptor EP4 subtype (Rattus norvegicus, UniProt P43114) (P43114 whole entry): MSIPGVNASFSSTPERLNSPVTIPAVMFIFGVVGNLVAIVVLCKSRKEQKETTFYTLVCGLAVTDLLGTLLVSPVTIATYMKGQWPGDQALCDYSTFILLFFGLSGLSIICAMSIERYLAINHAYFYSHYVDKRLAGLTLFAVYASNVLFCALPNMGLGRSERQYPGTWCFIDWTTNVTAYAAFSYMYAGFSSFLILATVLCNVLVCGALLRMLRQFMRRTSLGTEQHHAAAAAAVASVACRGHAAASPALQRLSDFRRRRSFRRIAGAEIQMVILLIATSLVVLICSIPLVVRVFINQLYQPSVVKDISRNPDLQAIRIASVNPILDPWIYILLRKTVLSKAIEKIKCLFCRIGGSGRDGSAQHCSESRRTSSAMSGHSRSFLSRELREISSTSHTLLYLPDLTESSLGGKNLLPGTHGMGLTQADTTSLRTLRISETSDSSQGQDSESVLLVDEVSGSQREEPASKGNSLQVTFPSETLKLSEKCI

[5] = target: Prostaglandin E2 receptor EP4 subtype (Homo sapiens, UniProt P35408); test: Displacement of [3H]PGE2 from human EP4 receptor expressed in HEK293-EBNA cells by scintillation counting in presence of 10% human serum; type: cell-based
Chain of Prostaglandin E2 receptor EP4 subtype (Homo sapiens, UniProt P35408) (P35408 whole entry): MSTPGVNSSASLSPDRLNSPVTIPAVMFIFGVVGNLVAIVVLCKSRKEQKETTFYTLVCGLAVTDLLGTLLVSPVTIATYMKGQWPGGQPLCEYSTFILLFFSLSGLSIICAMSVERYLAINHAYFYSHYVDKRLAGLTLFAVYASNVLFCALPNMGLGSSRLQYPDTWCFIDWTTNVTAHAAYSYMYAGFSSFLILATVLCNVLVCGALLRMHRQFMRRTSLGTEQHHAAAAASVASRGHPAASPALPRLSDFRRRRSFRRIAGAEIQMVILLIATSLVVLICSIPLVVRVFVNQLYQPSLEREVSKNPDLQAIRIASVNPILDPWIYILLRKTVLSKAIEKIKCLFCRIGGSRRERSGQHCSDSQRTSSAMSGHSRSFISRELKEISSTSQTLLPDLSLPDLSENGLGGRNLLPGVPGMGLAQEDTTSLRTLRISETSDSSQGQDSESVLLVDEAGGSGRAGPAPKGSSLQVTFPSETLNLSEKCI
Method in brief: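 Radioligand binding on membranes from HEK 293(EBNA) clonal cells overexpressing human EP4, [3H]PGE2 as tracer, run with 10% human serum added to assess serum protein binding; Ki values are means of at least three experiments.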

[6] = Oral bioavailability in cynomolgus monkey at 5 mg/kg; type: ADME, organism-based, Macaca fascicularis; conditions: in vivo; method in brief: as §1
[7] = Cmax bioavailability in cynomolgus monkey at 5 mg/kg, po; type: ADME, organism-based, Macaca fascicularis; design: dose 5 mg/kg, route oral; conditions: in vivo; method in brief: as §1
[8] = Cmax in Beagle dog at 5 mg/kg, po; type: ADME, organism-based, Canis lupus familiaris; design: dose 5 mg/kg, route oral; conditions: in vivo; method in brief: as §1

## Cc1sc(C)c(C(=O)NC2(c3ccc(C(=O)O)cc3)CC2)c1Cc1ccc(C(F)(F)F)cc1
[1]
  clearance: 9.2 mL/min/kg
[2]
  inhibition (INH): 60%
[3]
  Ki: > 6800 nM
[4]
  Ki: 0.7 nM
[5]
  Ki: 0.97 nM
[6]
  bioavailability: 18%
[7]
  Cmax: 50 nM
[8]
  Cmax: 3300 nM
